Consider 31 molecules from ChEMBL document CHEMBL1140086, “Targeting the ribose and phosphate binding site of p38 mitogen-activated protein (MAP) kinase: synthesis and biological testing of 2-alkylsulfanyl-, 4(5)-aryl-, 5(4)-heteroaryl-substituted imidazoles” (J Med Chem, 2008).

pIC50: −log10 of the molar value.

The target in experiment [1] is Mitogen-activated protein kinase 14 (Homo sapiens, UniProt Q16539). Description: Inhibition of p38alpha.
Experiment [2] deals with Blood. Description: Inhibition of LPS-stimulated TNFalpha release in human whole blood by ELISA. The format is functional, tissue-based. An outline of the steps:
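Fresh human whole blood diluted with FBS; compound dilutions added, 15 min preincubation (5% CO2), then LPS stimulation; basal wells received DPBS-gentamicin. […] Tests in duplicate except where otherwise stated.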

Sequence of Mitogen-activated protein kinase 14 (Q16539 whole entry): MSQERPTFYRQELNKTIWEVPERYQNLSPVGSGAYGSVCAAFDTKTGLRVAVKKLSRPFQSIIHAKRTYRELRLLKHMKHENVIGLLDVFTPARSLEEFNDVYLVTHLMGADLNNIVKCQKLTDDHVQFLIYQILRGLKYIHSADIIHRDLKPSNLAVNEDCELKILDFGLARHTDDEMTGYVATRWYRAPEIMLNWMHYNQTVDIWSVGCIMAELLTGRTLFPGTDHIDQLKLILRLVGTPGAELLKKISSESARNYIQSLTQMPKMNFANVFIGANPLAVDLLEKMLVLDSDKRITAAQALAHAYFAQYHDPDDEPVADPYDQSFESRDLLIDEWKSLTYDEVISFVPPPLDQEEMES

`OCC(O)CSc1nc(-c2ccc(F)cc2)c(-c2ccncc2)[nH]1` (stereo not given): the pIC50 was 6.41 in experiment [1] and 5.47 in experiment [2].

In the case of `CCOP(=O)(CSc1nc(-c2ccc(F)cc2)c(-c2ccnc(NC(C)c3ccccc3)c2)[nH]1)OCC` (stereo not given), the pIC50 in experiment [2] is 4.71. For the molecule `CC(C)CNc1cc(-c2[nH]c(SCC(O)CO)nc2-c2ccc(F)cc2)ccn1` (stereo not given), in experiment [2], the pIC50 was 6.77. Consider `COC(=O)CSc1nc(-c2ccc(F)cc2)c(-c2ccncc2)[nH]1`, for which the values for the pIC50 in experiment [1] and in experiment [2] were 6.80 and 4.50, respectively. The matching figures for `COC(=O)CSc1nc(-c2ccc(F)cc2)c(-c2ccnc(NC(C)C)c2)[nH]1`: 8.40 and 4.89.

As to `COC(=O)CSc1nc(-c2ccc(F)cc2)c(-c2ccnc(NC(C)C(C)C)c2)[nH]1` (stereo not given), the negative logarithm of the IC50 (pIC50) in experiment [1] is 7.72; in experiment [2], 5.05. The matching figures for `CC(C)C(C)Nc1cc(-c2[nH]c(SC[C@H](O)CO)nc2-c2ccc(F)cc2)ccn1` (stereo not given in full): 7.74 and 6.78. For the molecule `CC(C)Nc1cc(-c2[nH]c(SCCO)nc2-c2ccc(F)cc2)ccn1`, in experiment [2], the pIC50 is 6.89. `CC(C)C(C)Nc1cc(-c2[nH]c(SCCCO)nc2-c2ccc(F)cc2)ccn1` (stereo not given): the pIC50 in experiment [1] was 7.92; in experiment [2], 6.84.

Consider `CC(C)Nc1cc(-c2[nH]c(SCC(O)CO)nc2-c2ccc(F)cc2)ccn1` (stereo not given), for which the figures for the pIC50 in experiment [1] and in experiment [2] were 8.52 and 6.90, respectively. Turning to `Cn1c(SCC(O)CO)nc(-c2ccc(F)cc2)c1-c1ccncc1` (stereo not given), the pIC50 in experiment [1] is 5.91. For the molecule `CC(C)C(C)Nc1cc(-c2[nH]c(SCCO)nc2-c2ccc(F)cc2)ccn1` (stereo not given), the pIC50 was 7.96 in experiment [1] and 7.43 in experiment [2]. The matching figures for `COC(=O)CCCSc1nc(-c2ccc(F)cc2)c(-c2ccncc2)[nH]1`: 6.31 and 4.50. On the same counts, the results for `CCOC(=O)C(Sc1nc(-c2ccc(F)cc2)c(-c2ccncc2)[nH]1)C(=O)OCC` are 5.65 and 4.60. On the same counts, the results for `CC(C)Nc1cc(-c2[nH]c(SC[C@@H](O)CO)nc2-c2ccc(F)cc2)ccn1` are 8.52 and 6.91. On to `COC(=O)CSc1nc(-c2ccc(F)cc2)c(-c2ccnc(NC(C)c3ccccc3)c2)[nH]1` (stereo not given), for which the pIC50 in experiment [1] is 7.44; in experiment [2], 4.34. Turning to `OCCCSc1nc(-c2ccc(F)cc2)c(-c2ccncc2)[nH]1`, the pIC50 in experiment [1] is 6.67; in experiment [2], 5.17. The matching figures for `CC(Nc1cc(-c2[nH]c(SCC(=O)O)nc2-c2ccc(F)cc2)ccn1)c1ccccc1` (stereo not given): 7.43 and 4.18. The matching figures for `CC(C)Nc1cc(-c2[nH]c(SC[C@H](O)CO)nc2-c2ccc(F)cc2)ccn1`: 8.22 and 6.74. The matching figures for `OCCSc1nc(-c2ccc(F)cc2)c(-c2ccnc(NC3CCOCC3)c2)[nH]1`: 8.70 and 7.10.

Consider `OCCSc1nc(-c2ccc(F)cc2)c(-c2ccnc(N[C@H]3CC[C@H](O)CC3)c2)[nH]1`, for which the pIC50 in experiment [2] is 6.80. As for `OCCSc1nc(-c2ccc(F)cc2)c(-c2ccncc2)[nH]1`, the pIC50 in experiment [1] is 6.74; in experiment [2] it was 5.38. The matching figures for `CCNc1cc(-c2[nH]c(SCC(O)CO)nc2-c2ccc(F)cc2)ccn1` (stereo not given): 7.57 and 6.11.

Regarding `OCC(O)CSc1nc(-c2ccc(F)cc2)c(-c2ccnc(NCc3ccccc3)c2)[nH]1` (stereo not given), in experiment [2], the negative logarithm of the IC50 (pIC50) is 5.57. Regarding `CC(C)C(C)Nc1cc(-c2[nH]c(SCC(O)CO)nc2-c2ccc(F)cc2)ccn1` (stereo not given), the pIC50 in experiment [1] is 7.82; in experiment [2], 6.74. On the same counts, the results for `CCC(C)Nc1cc(-c2[nH]c(SCC(O)CO)nc2-c2ccc(F)cc2)ccn1` (stereo not given) are 8.30 and 6.81. The matching figures for `CNc1cc(-c2[nH]c(SCC(O)CO)nc2-c2ccc(F)cc2)ccn1` (stereo not given): 6.99 and 5.24. The molecule `CSc1nc(-c2ccc(F)cc2)c(-c2ccnc(NC3CCOCC3)c2)[nH]1` gave a pIC50 in experiment [2] of 6.70. Regarding `OCC(O)CSc1nc(-c2ccc(F)cc2)c(-c2ccnc(NC3CCOCC3)c2)[nH]1` (stereo not given), the pIC50 in experiment [1] is 8.52; in experiment [2] it was 6.88. The matching figures for `CC(Nc1cc(-c2[nH]c(SCC(O)CO)nc2-c2ccc(F)cc2)ccn1)c1ccccc1` (stereo not given): 7.39 and 6.03.

As for `CC(C)C(C)Nc1cc(-c2[nH]c(SC[C@@H](O)CO)nc2-c2ccc(F)cc2)ccn1` (stereo not given in full), the pIC50 in experiment [1] is 8.00; in experiment [2], 6.86.
